Source: PMC9076653 (RSC Advances, 2019)
Values joined by “and” are separate entries in the source; they are usually repeats but may differ in a detail not shown here. Identical values can stand only once.

What was measured:
HUVEC = experiment: MTT cell growth inhibition assay, HUVEC; format: cell-based; settings: Homo sapiens, 72 h, read-out: IC50 HUVEC
How it was run: (§1)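 MTT assay. Seeding per well was 3 × 10^3 for cancer cells, 4 × 10^3 for HUVEC and 8 × 10^3 for HL7702. Test compound was added after adherence and incubated 72 h. MTT (5 mg mL−1 stock) was added for a further 4 h at 37 °C, formazan was dissolved in DMSO, and absorbance was read at 570 nm. Inhibition was calculated relative to controls, and IC50 is the concentration giving 50% growth inhibition.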

HeLa = experiment: MTT cell growth inhibition assay, HeLa; format: cell-based; settings: Homo sapiens, 72 h, read-out: IC50 HeLa
How it was run: as §1

HL7702 = experiment: MTT cell growth inhibition assay, HL7702; format: cell-based; settings: Homo sapiens, L02, 72 h, read-out: IC50 HL7702
How it was run: as §1

[1] = system: Hsp90 client proteins (Her2, AKT, CDK4) and Hsp70 in MDA-MB 231 cells; experiment: Western blot assay of Hsp90 inhibition in cellular system; format: cell-based, human; settings: 0.5 μM
How it was run: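 MDA-MB 231 cells were treated with or without test compound over different time courses. Cells were lysed in ice-cold Tris-HCl (pH 7.4) buffer with Triton, EDTA/EGTA, phosphatase and protease inhibitors, then boiled 10 min in SDS loading buffer. Proteins were separated by 8–12% SDS-PAGE and transferred to PVDF. Membranes were blocked in 5% BSA in PBS-Tween for 1 h, incubated with primary antibodies overnight at 4 °C, and detected with peroxidase-conjugated anti-rabbit or anti-mouse secondary antibodies and ECL.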

HepG2 = experiment: MTT cell growth inhibition assay, HepG2; format: cell-based; settings: Homo sapiens, HepG2, 72 h, read-out: IC50 HepG2
How it was run: as §1

BGC-823 = experiment: MTT cell growth inhibition assay, BGC-823; format: cell-based; settings: Homo sapiens, BGC-823, 72 h, read-out: IC50 BGC-823
How it was run: as §1

MDA-MB-231 = experiment: MTT cell growth inhibition assay, MDA-MB-231; format: cell-based; settings: Homo sapiens, MDA-MB-231, 72 h, read-out: IC50 MDA-MB-231
How it was run: as §1

SW480 = experiment: MTT cell growth inhibition assay, SW480; format: cell-based; settings: Homo sapiens, SW480, 72 h, read-out: IC50 SW480
How it was run: as §1

MDA-MB-231 xenograft = experiment: In vivo antitumor assay, MDA-MB-231 xenograft model; set-up: species or system nude mice; settings: 10 mg kg^−1 via caudal vein every three days, 15 days
How it was run: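 Female athymic nude mice (6–7 weeks) first received 5 × 10^6 logarithmic-phase MDA-MB-231 cells s.c. in physiological saline. After two weeks, tumour fragments were implanted into the right flank. At a mean tumour volume of 100 mm3, mice were randomised (6 per group) and dosed 10 mg kg−1 via the tail vein every three days for 15 days. Vehicle was 5% glucose with 1% DMSO and 2% lecithin; a reference Hsp90 inhibitor served as positive control. Calipers were used every three days, with V = length × width²/2. TGI came from final tumour weights, and T/C from mean RTV (Vt/V0). Student's two-tailed t test was used, P < 0.05.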

A549 = experiment: MTT cell growth inhibition assay, A549; format: cell-based; settings: Homo sapiens, A549, 72 h, read-out: IC50 A549
How it was run: as §1

A431 = experiment: MTT cell growth inhibition assay, A431; format: cell-based; settings: Homo sapiens, A-431, 72 h, read-out: IC50 A431
How it was run: as §1

[2] = In vivo hepatotoxicity assay; set-up: species or system Kunming mice; settings: mice
How it was run: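 Female Kunming mice (4–6 weeks) were randomised into three groups of three: vehicle control, or test compound or parent ansamycin at 10 mg kg−1. They were injected once daily for three consecutive days. Serum AST and ALT were then measured with spectrophotometric kits and reported in U L−1.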

[3] = 10 mg kg^−1, injected once a day for three days, blood serum

Row | SMILES | IC50 (HUVEC) [nM] | IC50 (HeLa) [nM] | IC50 (HL7702) [nM] | levels of Hsp70 [1] | IC50 (HepG2) [nM] | IC50 (BGC-823) [nM] | IC50 (MDA-MB-231) [nM] | IC50 (SW480) [nM] | T/C (MDA-MB-231 xenograft; relative tumor volume) | TGI (MDA-MB-231 xenograft; tumor weight) | IC50 (A549) [nM] | IC50 (A431) [nM] | ALT [2, 3] [U L^−1] | AST [2, 3] [U L^−1] | AST and ALT levels versus vehicle control group ([2]; 10 mg kg^−1, three days)
1 | C=CCNC1=C2C[C@@H](C)C[C@H](OC)[C@H](O)[C@@H](C)/C=C(\C)[C@H](OC(N)=O)[C@@H](OC)/C=C\C=C(/C)C(=O)NC(=CC1=O)C2=O [Compound 17-AAG, 17-allylamino-17-demethoxygeldanamycin] | 271 ± 38 | 112 ± 18 | 105 ± 7 | markedly increased | 82 ± 16 | 725 ± 99 | 324 ± 76 | 614 ± 85 | 41.9% and 41.9 ± 11.3% | 55.1% and 55.1 ± 5.5% | 87 ± 6 | 72 ± 4 | – | – | –
2 | COC1=C2C[C@@H](C)C[C@H](OC)[C@H](O)[C@@H](C)/C=C(\C)[C@H](OC(N)=O)[C@@H](OC)/C=C\C=C(/C)C(=O)NC(=CC1=O)C2=O [GA, Geldanamycin] | 18 ± 3 | 731 ± 53 | 133 ± 20 | markedly increased | 45 ± 7 | 40 ± 8 | 59 ± 13 | 298 ± 34 | – | – | 91 ± 7 | 45 ± 6 | 273.0 ± 25.3 | 317.2 ± 39.1 | significantly higher
